For eleven compounds, Activity, inhibition and IC50 results are on record in ChEMBL document CHEMBL4610110, “Targeting mPGES-1 by a Combinatorial Approach: Identification of the Aminobenzothiazole Scaffold to Suppress PGE2 Levels” (ACS Med Chem Lett, 2020).

For assay [1], the target named is T1, Prostaglandin E synthase (Homo sapiens) (UniProt O14684).
T1 sequence (whole entry): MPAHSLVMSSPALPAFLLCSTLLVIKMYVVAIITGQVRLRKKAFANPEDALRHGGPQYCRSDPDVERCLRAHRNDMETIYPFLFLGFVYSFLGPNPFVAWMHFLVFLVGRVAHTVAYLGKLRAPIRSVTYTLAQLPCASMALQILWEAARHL
Nature of the assay: Inhibition of mPGES1 in human A549 cells assessed as reduction in IL-1beta induced PGE2 release by measuring residual activity at 10 uM using PGH2 as substrate preincubated for 15 mins followed by substrate addition and measured after 1 min by RP-UV-HPLC analysis relative to control. In kind it is cell-based. Put shortly:
(§1)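 The enzyme source was microsomes from IL-1β-stimulated A549 cells in a cell-free assay. The read-out was enzymatic conversion of PGH2 (20 μM) to PGE2.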

The test system of assay [2] is A549. Nature of the assay: Antiproliferative activity against human A549 cells assessed as inhibition of cell viability incubated for 24 hrs by MTT assay. The assay is classed as functional, cell-based. Particulars: A549, 24 h. Put shortly:
(§2)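 A549 cells were exposed to test compounds in an MTT viability assay (5–100 μM for the 48 h and 72 h exposures). IC50 is the mean ± S.D. of single determinations from three independent experiments.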
(In general: Formazan colour is commonly taken as a measure of viable cells.)

Assay [3] concerns A549. The assay is described as follows: Antiproliferative activity against human A549 cells assessed as inhibition of cell viability incubated for 48 hrs by MTT assay. The assay is classed as functional, cell-based. Particulars: A549, 48 h. Put shortly: as §2
Assay [4] deals with A549. The assay is described as follows: Antiproliferative activity against human A549 cells assessed as inhibition of cell viability incubated for 72 hrs by MTT assay. The assay is classed as functional, cell-based. Conditions: A549, 72 h. Put shortly: as §2
Assay [5] concerns the target T1, Prostaglandin E synthase (Homo sapiens). The assay is described as follows: Inhibition of mPGES1 in human A549 cells assessed as reduction in IL-1beta induced PGE2 release incubated for 24 hrs by ELISA. In kind it is cell-based. Put shortly: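 A549 cells were incubated for 24 h at 5 or 10 μM in medium with 1% FBS and 10 ng/mL IL-1β. PGE2 released into the medium was quantified by ELISA against DMSO vehicle-treated cells. Values are mean ± SEM (pg/mL) of two independent experiments.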

The target of assay [6] is T2, Prostaglandin E synthase (Homo sapiens, UniProt O14684).
T2 sequence (O14684 whole entry): T1 sequence (whole entry)
Nature of the assay: Inhibition of mPGES1 in human A549 cells assessed as reduction in IL-1beta induced PGE2 release using PGH2 as substrate preincubated for 15 mins followed by substrate addition and measured after 1 min by RP-UV-HPLC analysis. The assay is classed as cell-based. Put shortly: as §1

In assay [7] the test system is A549. The assay is described as follows: Induction of programmed cell death in human A549 cells assessed as accumulation at subG0/G1 phase at 20 to 30 uM incubated for 48 hrs by propidium iodide staining based flow cytometric analysis relative to control. In kind it is functional. Put shortly: (§3)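 A549 human lung epithelial cancer cells were exposed to compound at several concentrations for 48 or 72 h. DNA was then stained with propidium iodide, and the percentage of cells in each cycle phase was measured by flow cytometry. The hypodiploid subG0/G1 fraction was read as cell death. Values are mean ± SEM of two independent experiments, each run in triplicate.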
(In general: A flow cytometer gives signals particle by particle.)

The test system of assay [8] is A549. Nature of the assay: Induction of programmed cell death in human A549 cells assessed as accumulation at subG0/G1 phase at 20 to 30 uM incubated for 72 hrs by propidium iodide staining based flow cytometric analysis relative to control. The assay is classed as functional. Put shortly:
as §3

Assay [9] deals with A549. Nature of the assay: Induction of cell cycle arrest in human A549 cells assessed as accumulation at G2/M phase at 30 uM incubated for 72 hrs by propidium iodide staining based flow cytometric analysis. The assay is classed as functional. Put shortly:
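A549 cells were treated at several concentrations for 48 or 72 h, then stained for DNA with propidium iodide. Cell-cycle phase percentages were read by flow cytometry. Values are means ± SEM of two independent experiments, each run in triplicate.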

Calls of active or inactive are those of the source. The rule behind the calls is not given here. Bounds are passed on as bounds.

With `O=C(Nc1nc2cc(-c3cccc(CO)c3)ccc2s1)c1ccc(F)cc1Cl`, the Activity in assay [1] was > 30%.
Consider `NC(=O)c1cccc(-c2ccc3sc(NC(=O)c4c(Cl)cccc4Cl)nc3c2)c1`, for which the inhibition entry in assay [1] was “inactive”.
For `Cc1cc(C)c(C(=O)Nc2nc3cc(-c4cccc(C(N)=O)c4)ccc3s2)o1`, in assay [1], the inhibition result is “inactive”.
One may read the IC50 as the concentration at which inhibition is half-maximal. As to `O=C1OC(O)C(c2cc3ccccc3s2)=C1Br` (stereo unspecified), the figures for the IC50 in assay [2], in [3] and in assay [4] were 98.5 µM, 12.5 µM and 9.1 µM, respectively.
Consider `Cc1cc(C)c(C(=O)Nc2nc3ccc(-c4cccc(CO)c4)cc3s2)o1`, for which, in [5], the inhibition entry was “Dose-dependent effect”. In addition, the 50% inhibitory concentration (IC50) in assay [2] worked out at 95 µM; in [6], 2.6 µM; in assay [3] it was 63.2 µM; in assay [4], 55.2 µM.
`O=C(Nc1nc2cc(-c3cccc(CO)c3)ccc2s1)c1ccccc1Br`: in assay [1], the Activity was > 30%.
Take `O=C(Nc1nc2cc(-c3cccc(CO)c3)ccc2s1)c1c(Cl)cccc1Cl`: the Activity in assay [1] is > 30%.
`O=C(Nc1nc2ccc(-c3cccc(CO)c3)cc2s1)c1ccc(F)cc1Cl`: the outcome in assay [7] and in [8] was inactive. Also, in assay [5], the inhibition result was “Dose-dependent effect”. The IC50 in assay [2] came to 98.2 µM; in [6], 1.4 µM; in [3], 71.4 µM; in [4], 28.5 µM.
Take `NC(=O)c1cccc(-c2ccc3sc(NC(=O)c4ccc(F)cc4C(F)(F)F)nc3c2)c1`: the Activity in assay [7] worked out at 6%; in [8], 7%. Moreover, the inhibition result in [5] is “Dose-dependent effect”. In addition, the IC50 in [2] is 98.3 µM; in assay [6], 1.7 µM; in assay [3], 50.6 µM; in assay [4] it was 19.2 µM.
On to `O=C(Nc1nc2ccc(-c3cccc(CO)c3)cc2s1)c1ccccc1Br`, for which the Activity in [7] is given as 5%; in [8], 18%. In [5], the inhibition result was “Dose-dependent effect”. Moreover, the result in assay [9] was Active. The IC50 in assay [2] is 97.5 µM; in assay [6] it was 0.7 µM; in assay [3] it was 57.5 µM; in assay [4], 18.1 µM.
For `Cc1cc(C)c(C(=O)Nc2nc3cc(-c4cccc(CO)c4)ccc3s2)o1`, the Activity in [1] was > 30%.
